Experimental data published in ChEMBL document CHEMBL1151761, “Radiohalogenated prostate-specific membrane antigen (PSMA)-based ureas as imaging agents for prostate cancer” (J Med Chem, 2008).

Assays:
Type in all cases: ADME, organism-based
[1] = Biodistribution in PC3 PIP tumor of PSMA expressing human PC3 PIP and PSMA deficient human PC3 flu cells xenografted SCID mouse at 2 uCi, iv after 60 mins; details: in vivo, 1 h
[2] = system: Urinary bladder; test: Biodistribution in bladder of PSMA expressing human PC3 PIP and PSMA deficient human PC3 flu cells xenografted SCID mouse at 2 uCi, iv after 30 mins; details: in vivo, 0.5 h
[3] = Biodistribution in PC3 PIP tumor of PSMA expressing human PC3 PIP and PSMA deficient human PC3 flu cells xenografted SCID mouse at 2 uCi, iv after 2 hrs; details: in vivo
[4] = system: Lung; test: Biodistribution in lung of PSMA expressing human PC3 PIP and PSMA deficient human PC3 flu cells xenografted SCID mouse at 2 uCi, iv after 60 mins; details: in vivo, 1 h
[5] = system: Liver; test: Biodistribution in liver of PSMA expressing human PC3 PIP and PSMA deficient human PC3 flu cells xenografted SCID mouse at 2 uCi, iv after 30 mins; details: in vivo, 0.5 h
[6] = Ratio of drug level in tumor to pancreas of human PSMA expressing PC3 PIP and PSMA deficient human PC3 flu cells xenografted SCID mouse at 2 uCi, iv after 5 hrs; details: in vivo
Summary of the method: (§1)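 Male SCID mice carried subcutaneous xenografts: PSMA+ PC-3 PIP behind the left shoulder and PSMA− PC-3 flu behind the right, 1–5 × 10^6 cells in HBSS. Mice were used at 3–5 mm tumor diameter. 2 μCi was given by tail vein, and 4 mice per time point were killed by cervical dislocation. %ID/g came from a standard dilution of the dose, decay-corrected. Ratio is PIP tumor %ID/g to organ %ID/g.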

[7] = system: Kidney; test: Biodistribution in kidney of PSMA expressing human PC3 PIP and PSMA deficient human PC3 flu cells xenografted SCID mouse at 2 uCi, iv after 2 hrs; details: in vivo
[8] = Ratio of drug level in tumor to muscle of human PSMA expressing PC3 PIP and PSMA deficient human PC3 flu cells xenografted SCID mouse at 2 uCi, iv after 2 hrs; details: in vivo
Summary of the method: (§2)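 Male SCID mice carried subcutaneous PSMA+ PC-3 PIP (left shoulder) and PC-3 flu (right shoulder) xenografts, 1-5 × 10^6 cells in HBSS, and were used at 3-5 mm tumor diameter. Tail-vein injection of 2 µCi radioligand; four mice per time point, killed by cervical dislocation. %ID/g from a standard dilution of the dose, decay-corrected, mean ± SD; PIP tumor:organ ratios.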

[9] = system: Liver; test: Biodistribution in liver of PSMA expressing human PC3 PIP and PSMA deficient human PC3 flu cells xenografted SCID mouse at 2 uCi, iv after 60 mins; details: in vivo, 1 h
[10] = Ratio of drug level in tumor to stomach of human PSMA expressing PC3 PIP and PSMA deficient human PC3 flu cells xenografted SCID mouse at 2 uCi, iv after 2 hrs; details: in vivo; summary of the method: as §1
[11] = system: Heart; test: Biodistribution in heart of PSMA expressing human PC3 PIP and PSMA deficient human PC3 flu cells xenografted SCID mouse at 2 uCi, iv after 5 hrs; details: in vivo
[12] = Ratio of drug level in tumor to small intestine of human PSMA expressing PC3 PIP and PSMA deficient human PC3 flu cells xenografted SCID mouse at 2 uCi, iv after 2 hrs; details: in vivo; summary of the method: as §1
[13] = system: Pancreas; test: Biodistribution in pancreas of PSMA expressing human PC3 PIP and PSMA deficient human PC3 flu cells xenografted SCID mouse at 2 uCi, iv after 5 hrs; details: in vivo
[14] = Ratio of drug level in tumor to blood of human PSMA expressing PC3 PIP and PSMA deficient human PC3 flu cells xenografted SCID mouse at 2 uCi, iv after 5 hrs
Summary of the method: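 Male SCID mice carried subcutaneous xenografts of PSMA+ PC-3 PIP cells behind the left shoulder and PSMA− PC-3 flu cells behind the right (1–5 × 10^6 cells in HBSS), used at a tumour diameter of 3–5 mm. Each mouse received 2 μCi of radioiodinated tracer via the tail vein. Tissues were harvested at each time point for %ID/g against a standard dilution of the dose, decay-corrected. Ratios are PIP tumour:organ.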

[15] = system: Muscle tissue; test: Biodistribution in muscle of PSMA expressing human PC3 PIP and PSMA deficient human PC3 flu cells xenografted SCID mouse at 2 uCi, iv after 2 hrs; details: in vivo
[16] = Ratio of drug level in tumor to kidney of human PSMA expressing PC3 PIP and PSMA deficient human PC3 flu cells xenografted SCID mouse at 2 uCi, iv after 60 mins; details: in vivo, 1 h; summary of the method: as §2
[17] = Ratio of drug level in tumor to pancreas of human PSMA expressing PC3 PIP and PSMA deficient human PC3 flu cells xenografted SCID mouse at 2 uCi, iv after 2 hrs; details: in vivo; summary of the method: as §2
[18] = system: Pancreas; test: Biodistribution in pancreas of PSMA expressing human PC3 PIP and PSMA deficient human PC3 flu cells xenografted SCID mouse at 2 uCi, iv after 30 mins; details: in vivo, 0.5 h
[19] = system: Spleen; test: Biodistribution in spleen of PSMA expressing human PC3 PIP and PSMA deficient human PC3 flu cells xenografted SCID mouse at 2 uCi, iv after 30 mins; details: in vivo, 0.5 h
[20] = system: Muscle tissue; test: Biodistribution in muscle of PSMA expressing human PC3 PIP and PSMA deficient human PC3 flu cells xenografted SCID mouse at 2 uCi, iv after 30 mins; details: in vivo, 0.5 h
[21] = system: Spleen; test: Biodistribution in spleen of PSMA expressing human PC3 PIP and PSMA deficient human PC3 flu cells xenografted SCID mouse at 2 uCi, iv after 2 hrs; details: in vivo
[22] = Biodistribution in small intestine of PSMA expressing human PC3 PIP and PSMA deficient human PC3 flu cells xenografted SCID mouse at 2 uCi, iv after 5 hrs; details: in vivo; summary of the method: as §2
[23] = Ratio of drug level in tumor to small intestine of human PSMA expressing PC3 PIP and PSMA deficient human PC3 flu cells xenografted SCID mouse at 2 uCi, iv after 60 mins; details: in vivo, 1 h; summary of the method: as §1
[24] = Ratio of drug level in tumor to bladder of human PSMA expressing PC3 PIP and PSMA deficient human PC3 flu cells xenografted SCID mouse at 2 uCi, iv after 60 mins; details: in vivo, 1 h; summary of the method: as §2
[25] = system: Muscle tissue; test: Biodistribution in muscle of PSMA expressing human PC3 PIP and PSMA deficient human PC3 flu cells xenografted SCID mouse at 2 uCi, iv after 60 mins; details: in vivo, 1 h
[26] = Biodistribution in large intestine of PSMA expressing human PC3 PIP and PSMA deficient human PC3 flu cells xenografted SCID mouse at 2 uCi, iv after 60 mins; details: in vivo, 1 h; summary of the method: as §2
[27] = Ratio of drug level in tumor to large intestine of human PSMA expressing PC3 PIP and PSMA deficient human PC3 flu cells xenografted SCID mouse at 2 uCi, iv after 30 mins; details: in vivo, 0.5 h; summary of the method: as §2
[28] = Ratio of drug level in tumor to heart of human PSMA expressing PC3 PIP and PSMA deficient human PC3 flu cells xenografted SCID mouse at 2 uCi, iv after 2 hrs; details: in vivo; summary of the method: as §2
[29] = Ratio of drug level in tumor to liver of human PSMA expressing PC3 PIP and PSMA deficient human PC3 flu cells xenografted SCID mouse at 2 uCi, iv after 5 hrs; details: in vivo; summary of the method: as §2

O=C(O)CC[C@H](NC(=O)N[C@@H](CCCCNC(=O)c1ccc([18F])cc1)C(=O)O)C(=O)O
Drug uptake [1]: 6.4 % ID/g
Drug uptake [2]: 6.8 % ID/g
Drug uptake [3]: 3.7 % ID/g
Drug uptake [4]: 0.5 % ID/g
Drug uptake [5]: 8.7 % ID/g
Ratio [6]: 70
Drug uptake [7]: 29 % ID/g
Ratio [8]: 19
Drug uptake [9]: 5.8 % ID/g
Ratio [10]: 13
Drug uptake [11]: 0.03 % ID/g
Ratio [12]: 12
Drug uptake [13]: 0.05 % ID/g
Kp at 5 h [14]: 117
Drug uptake [15]: 0.2 % ID/g
Ratio [16]: 0.1
Ratio [17]: 25
Drug uptake [18]: 0.8 % ID/g
Drug uptake [19]: 12.7 % ID/g
Drug uptake [20]: 2.4 % ID/g
Drug uptake [21]: 4.4 % ID/g
Drug uptake [22]: 0.1 % ID/g
Ratio [23]: 11
Ratio [24]: 0.4
Drug uptake [25]: 0.5 % ID/g
Drug uptake [26]: 0.5 % ID/g
Ratio [27]: 7
Ratio [28]: 25
Ratio [29]: 3.5
